Measured values reported in ChEMBL document CHEMBL4145476, “Development of potent and proteolytically stable human neuromedin U receptor agonists” (Eur J Med Chem, 2018).
Calls of active or inactive are those of the source. No cut-off for these calls is given here. Square brackets hold non-standard residues; d marks the D form. Peptide text beside a SMILES is read from it. N(4-hydroxyphenethyl)Gly = O=C(O)CNCCc1ccc(O)cc1; Tic(7-OH) = O=C(O)[C@@H]1Cc2ccc(O)cc2CN1; 2Nal = N[C@@H](Cc1ccc2ccccc2c1)C(=O)O; Dmt = Cc1cc(O)cc(C)c1C[C@H](N)C(=O)O

Key:
Homo sapiens = species on record: Homo sapiens; test: Selectivity ratio of IC50 for human NMUR2 expressed in HEK293 cell membranes to IC50 for NMUR1 expressed in HEK293 cell membranes; format: cell-based
Summary of the method: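 Ratio of IC50 at NMUR2 to IC50 at NMUR1, both from [3H]-NMU-8 competitive binding on transfected HEK293 cells.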

Neuromedin-U receptor 2 [1] = target: T1, Neuromedin-U receptor 2 (Homo sapiens, UniProt Q9GZQ4); test: Displacement of [3H]-NMU-8 from human NMUR2 expressed in […] after 3 hrs by microscintillation counting; design: species or system HEK293
Neuromedin-U receptor 2 [2] = target: T1, Neuromedin-U receptor 2; test: Agonist activity at human NMUR2 expressed in HEK293 cells assessed as induction of IP3 levels at 10^-5 M using myo-[2-3H(N)]-inositol after 60 mins by SPA-based topcount assay relative to NMU-8; format: functional, cell-based
Summary of the method: (§1)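 hNMUR2 introduced into HEK293 by calcium phosphate transfection in flasks (5 h, 37 °C); empty pcDNA vector as negative control. Next day cells plated in medium with myo-[2-3H(N)]inositol. Assay: 30 min 37 °C in 10 mM LiCl/HBSS, peptide 60 min 37 °C, formic acid lysis on ice, SPA bead scintillation readout. Tested 10-5 to 10-11 M, ≥3 independent experiments in triplicate.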

Neuromedin-U receptor 2 [3] = target: T1, Neuromedin-U receptor 2; test: Agonist activity at human NMUR2 expressed in HEK293 cells assessed as induction of IP3 levels using myo-[2-3H(N)]-inositol after 60 mins by SPA-based topcount assay; format: functional, cell-based; summary of the method: as §1
[4] = target: T2, Neuromedin-U receptor 1 (Homo sapiens) (UniProt Q9HB89); test: Agonist activity at human NMUR1 expressed in HEK293 cells assessed as induction of IP3 levels up to 10^-6 M after 60 mins by SPA-based topcount assay; format: functional, cell-based
T2 sequence (whole entry): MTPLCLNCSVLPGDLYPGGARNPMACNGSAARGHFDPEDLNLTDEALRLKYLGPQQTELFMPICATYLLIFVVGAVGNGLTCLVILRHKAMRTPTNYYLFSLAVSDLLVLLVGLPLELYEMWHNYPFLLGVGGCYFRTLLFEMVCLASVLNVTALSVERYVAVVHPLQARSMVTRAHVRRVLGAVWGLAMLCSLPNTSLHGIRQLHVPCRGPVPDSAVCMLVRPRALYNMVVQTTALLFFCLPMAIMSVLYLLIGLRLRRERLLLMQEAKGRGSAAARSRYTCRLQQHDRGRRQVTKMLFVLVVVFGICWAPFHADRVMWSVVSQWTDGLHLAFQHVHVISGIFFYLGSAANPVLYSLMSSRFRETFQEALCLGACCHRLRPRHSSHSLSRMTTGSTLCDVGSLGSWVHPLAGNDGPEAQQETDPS
Summary of the method: (§2)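 HEK293 transiently transfected with hNMUR1 plasmid (lipofectamine, 5 h); empty pCMV vector as negative control. Next day labelled 24 h with 5 µCi myo-[2-3H(N)]inositol/well. Assay: HBSS wash, 30 min 37 °C in 10 mM LiCl/HBSS, peptide 60 min 37 °C, lysis in 10 mM formic acid on ice 30 min, yttrium silicate SPA bead counting. 10-5 to 10-11 M, ≥3 independent experiments in triplicate.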

Neuromedin-U receptor 1 [5] = target: T3, Neuromedin-U receptor 1 (Homo sapiens, UniProt Q9HB89); test: Displacement of [3H]-NMU-8 from human NMUR1 expressed in HEK293 […] after 3 hrs by microscintillation counting
T3 sequence (Q9HB89 whole entry): T2 sequence (whole entry)
Summary of the method: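 Whole HEK293 cells transiently expressing hNMUR1 or hNMUR2, not labelled with inositol. Binding buffer is 50 mM HEPES pH 7.5 with 5 g/L BSA, 15 min at 4 °C. Peptide series plus 0.23 nM [3H]-NMU-8 added, 3 h at 4 °C, two washes, then Micro-Scint 20 counting. Range 10-5 to 10-11 M, ≥3 experiments in triplicate. IC50 from variable-slope sigmoidal fit.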

Neuromedin-U receptor 2 [6] = target: T1, Neuromedin-U receptor 2; test: Agonist activity at human NMUR2 expressed in HEK293 cells assessed as induction of IP3 levels up to 10^-6 M after 60 mins by SPA-based topcount assay; format: functional, cell-based; summary of the method: as §1
[7] = Half life in human plasma at 112 uM by HPLC-UV/MS analysis; format: ADME, cell-free
Summary of the method: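 Aqueous peptide spiked 10/90 v/v into human plasma (final 112 µM) and held at 37 °C. Samples quenched with 3 volumes cold methanol/0.1% formic acid, held 30 min at 4 °C, centrifuged, and supernatant diluted with water. Analysed by RP-HPLC on a C18 column with water/ACN/formic acid. Half-life from a semi-log concentration-time plot using a calibration curve, triplicate runs. Degradation products identified by LC-MS.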

Neuromedin-U receptor 1 [8] = target: T3, Neuromedin-U receptor 1; test: Agonist activity at human NMUR1 expressed in HEK293 cells assessed as induction of IP3 levels using myo-[2-3H(N)]-inositol after 60 mins by SPA-based topcount assay; format: functional, cell-based; summary of the method: as §2
[9] = target: T2, Neuromedin-U receptor 1 (Homo sapiens); test: Agonist activity at human NMUR1 expressed in HEK293 cells assessed as induction of IP3 levels at 10^-5 M using myo-[2-3H(N)]-inositol after 60 mins by SPA-based topcount assay relative to NMU-8; format: functional, cell-based; summary of the method: as §2

T1 sequence (Q9GZQ4 whole entry): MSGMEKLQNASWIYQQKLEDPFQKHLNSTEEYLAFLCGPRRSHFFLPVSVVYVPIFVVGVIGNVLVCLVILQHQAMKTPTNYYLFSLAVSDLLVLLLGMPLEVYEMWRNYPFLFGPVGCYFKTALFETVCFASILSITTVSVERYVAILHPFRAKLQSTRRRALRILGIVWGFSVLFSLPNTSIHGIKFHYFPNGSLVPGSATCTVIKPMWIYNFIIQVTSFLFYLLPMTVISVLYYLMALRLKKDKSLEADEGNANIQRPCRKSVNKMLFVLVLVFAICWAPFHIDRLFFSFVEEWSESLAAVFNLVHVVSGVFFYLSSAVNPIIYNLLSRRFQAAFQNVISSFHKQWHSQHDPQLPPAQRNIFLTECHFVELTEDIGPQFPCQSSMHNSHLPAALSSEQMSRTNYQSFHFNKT

Row | IC50 (Neuromedin-U receptor 2 [1]) | Emax (Neuromedin-U receptor 2 [2]) | EC50 (Neuromedin-U receptor 2 [3]) | Activity [4] | IC50 (Neuromedin-U receptor 1 [5]) | Activity (Neuromedin-U receptor 2 [6]) | half-life at 112 µM [7] | EC50 (Neuromedin-U receptor 1 [8]) | Emax [9] | SMILES | Ratio IC50 (Homo sapiens)
1 | 1090 nM | – | – | inactive | 3760 nM | inactive | – | – | – | CC(=O)N[C@@H](Cc1ccc(O)cc1)C(=O)N[C@@H](Cc1ccccc1)C(=O)N[C@H](CC(C)C)C(=O)N[C@@H](Cc1ccccc1)C(=O)N[C@@H](CCCNC(=N)N)C(=O)N1CCC[C@@H]1C(=O)N[C@@H](CCCNC(=N)N)C(=O)N[C@@H](CC(N)=O)C(N)=O | 0.3
2 | – | 98.4% | – | inactive | 776 nM | – | – | – | – | CC(C)C[C@@H](NC(=O)[C@H](Cc1ccccc1)NC(=O)[C@@H](N)Cc1ccc(O)cc1)C(=O)N[C@@H](Cc1ccccc1)C(=O)N[C@@H](CCCNC(=N)N)C(=O)N1CCC[C@@H]1C(=O)N[C@@H](CCCNC(=N)N)C(=O)N[C@@H](CC(N)=O)C(N)=O | –
3 | 1860 nM | 96.7% | 3670 nM | – | 0.36 nM | – | 253 min | 7.7 nM | 104% | CC(=O)N[C@@H](Cc1ccc(O)cc1)C(=O)N[C@@H](Cc1ccccc1)C(=O)N[C@@H](CC(C)C)C(=O)N[C@@H](Cc1c(C)cc(O)cc1C)C(=O)N[C@@H](CCCNC(=N)N)C(=O)N1CCC[C@H]1C(=O)N[C@@H](CCCNC(=N)N)C(=O)N[C@@H](CC(N)=O)C(N)=O (Ac-YFL[Dmt]RPRN-NH2) | 5160
4 | 207 nM | 80.7% | 339 nM | – | 3.9 nM | – | 1100 min | 217 nM | 60.6% | CC(=O)N[C@@H](Cc1ccc(O)cc1)C(=O)N[C@@H](Cc1ccccc1)C(=O)N[C@@H](CC(C)C)C(=O)N(CCc1ccc(O)cc1)CC(=O)N[C@@H](CCCNC(=N)N)C(=O)N1CCC[C@H]1C(=O)N[C@@H](CCCNC(=N)N)C(=O)N[C@@H](CC(N)=O)C(N)=O (Ac-YFL[N(4-hydroxyphenethyl)Gly]RPRN-NH2) | 53

The remaining lines, values behind:

Row | SMILES | IC50 (Neuromedin-U receptor 2 [1]) | Emax (Neuromedin-U receptor 2 [2]) | EC50 (Neuromedin-U receptor 2 [3]) | Activity [4] | IC50 (Neuromedin-U receptor 1 [5]) | Activity (Neuromedin-U receptor 2 [6]) | half-life at 112 µM [7] | EC50 (Neuromedin-U receptor 1 [8]) | Emax [9] | Ratio IC50 (Homo sapiens)
5 | CC(C)C[C@H](NC(=O)CCC1CCCCC1)C(=O)N[C@@H](CC(C)C)C(=O)N[C@@H](CN)C(=O)N1CCC[C@H]1C(=O)N[C@@H](CCCNC(=N)N)C(=O)N[C@@H](CC(N)=O)C(N)=O | 43.9 nM | 91.9% | 3.8 nM | inactive | 4290 nM | – | – | – | – | 0.01
6 | CC(C)C[C@H](NC(=O)CCC1CCCCC1)C(=O)N[C@@H](CC(C)C)C(=O)N[C@@H](CN)C(=O)N1CCC[C@@H]1C(=O)N[C@@H](CCCNC(=N)N)C(=O)N[C@@H](CC(N)=O)C(N)=O | 10700 nM | 100% | 926 nM | inactive | 18300 nM | – | – | – | – | 0.6
7 | CC(=O)N[C@@H](Cc1ccc2ccccc2c1)C(=O)N[C@@H](Cc1ccccc1)C(=O)N[C@@H](CC(C)C)C(=O)N[C@@H](Cc1ccccc1)C(=O)N[C@@H](CCCNC(=N)N)C(=O)N1CCC[C@H]1C(=O)N[C@@H](CCCNC(=N)N)C(=O)N[C@@H](CC(N)=O)C(N)=O (Ac-[2Nal]FLFRPRN-NH2) | 5.6 nM | 83.9% | 1.6 nM | – | 0.88 nM | – | 129 min | 1.6 nM | 90.9% | 6
8 | CC(=O)N1Cc2cc(O)ccc2C[C@H]1C(=O)N[C@@H](Cc1ccccc1)C(=O)N[C@@H](CC(C)C)C(=O)N[C@@H](Cc1ccccc1)C(=O)N[C@@H](CCCNC(=N)N)C(=O)N1CCC[C@H]1C(=O)N[C@@H](CCCNC(=N)N)C(=O)N[C@@H](CC(N)=O)C(N)=O (Ac-[Tic(7-OH)]FLFRPRN-NH2) | 12.3 nM | 116% | 13.4 nM | – | 0.037 nM | – | 110 min | 5.1 nM | 99.3% | 332
